Assay results taken from ChEMBL document CHEMBL2021854, “2-Aminopyrimidine based 4-aminoquinoline anti-plasmodial agents. Synthesis, biological activity, structure-activity relationship and mode of action studies” (Eur J Med Chem, 2012).

Tests used:
Influenza A virus [1] = test: Antiviral activity against Influenza A virus H1N1 infected in MDCK cells assessed as reduction visual scoring of virus-induced cytopathogenicity after 4 days; assay type: functional, organism-based; conditions: 96 h
How it was run: (§1)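 MDCK monolayers infected with 100 CCID50 of influenza A (H1N1 or H3N2) or influenza B, with varying compound concentrations. Cytopathicity read when untreated infected controls reached complete CPE.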

Influenza A virus [2] = test: Antiviral activity against Influenza A virus H1N1 infected in MDCK cells assessed as inhibition of virus-induced cytopathogenicity after 4 days by colorimetric formazan-based MTS assay; assay type: functional, organism-based; conditions: 96 h
Felid alphaherpesvirus 1 = test: Antiviral activity against Feline herpesvirus infected in cat CRFK cells assessed as inhibition of virus-induced cytopathic effect after 4 days by colorimetric formazan-based MTS assay; assay type: functional, organism-based; conditions: Felid alphaherpesvirus 1, CRFK, 96 h
Heme [3] = test: Binding affinity to monomeric heme in HEPES buffer at pH 5.6 by spectrophotometric analysis
Human alphaherpesvirus 1 [4] = test: Antiviral activity against HSV1 KOS infected in HEL cells assessed as inhibition of virus-induced cytopathogenicity after 4 days; assay type: functional, organism-based; conditions: Human alphaherpesvirus 1, KOS, 96 h
How it was run: (§2)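 Confluent HEL or HeLa monolayers infected with 100 CCID50 of virus in the presence of varying compound concentrations.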

Human betaherpesvirus 5 [5] = test: Antiviral activity against Human cytomegalovirus Davis infected in HEL cells assessed as inhibition of virus plaque formation after 4 days; assay type: functional, organism-based; conditions: Human betaherpesvirus 5, Davis, 96 h
[6] = system: Feline infectious peritonitis virus; test: Antiviral activity against FIPV infected in cat CRFK cells assessed as inhibition of virus-induced cytopathic effect after 4 days by colorimetric formazan-based MTS assay; assay type: functional, cell-based; conditions: Alphacoronavirus 1, CRFK, 96 h
[7] = system: Respiratory syncytial virus; test: Antiviral activity against Respiratory syncytial virus infected in human HeLa cells assessed as inhibition of virus-induced cytopathogenicity after 4 days; assay type: functional, organism-based; conditions: 96 h
How it was run: (§3)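 Confluent HEL, Vero or HeLa monolayers were inoculated with 100 CCID50 of virus in the presence of varying concentrations of compound. Cytopathicity was scored when it reached completion in untreated, virus-infected control cultures.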

Coxsackievirus B4 [8] = test: Antiviral activity against Coxsackie virus B4 infected in human HeLa cells assessed as inhibition of virus-induced cytopathogenicity after 4 days; assay type: functional, organism-based; conditions: Enterovirus B, 96 h; how it was run: as §3
Nucleic Acid [9] = test: Binding affinity to calf thymus DNA assessed as change in melting temperature; assay type: nucleic-acid assay; conditions: Bos taurus
How it was run: (§4)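 CT DNA (151 μM NP) was heated with or without compound at a 5:1 DNA:drug ratio in 40% DMSO/TE buffer pH 7.4 with 0.5 mM NaCl. Absorbance at 260 nm was followed with a 0.5 °C/min ramp to obtain Tm.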

[10] = Cytotoxicity against african green monkey Vero cells assessed as minimum compound concentration required to causes microscopically detectable alteration of normal cell morphology; assay type: cell-based; conditions: chlorocebus sabaeus
How it was run: (§5)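 Confluent, non-proliferating cell cultures were exposed to the compounds. The endpoint was the minimum concentration producing a microscopically detectable alteration of normal cell morphology.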

Influenza B virus [11] = test: Antiviral activity against Influenza B virus infected in MDCK cells assessed as reduction visual scoring of virus-induced cytopathogenicity after 4 days; assay type: functional, organism-based; conditions: 96 h; how it was run: as §1
Plasmodium falciparum [12] = test: Antiplasmodial activity chloroquine-sensitive Plasmodium falciparum 3D7 infected in human A+ erythrocytes assessed as inhibition of [3H]-hypoxanthine incorporation after 24 hrs by scintillation counting; assay type: functional, organism-based
[13] = Cytotoxicity against human HeLa cells assessed as minimum compound concentration required to causes microscopically detectable alteration of normal cell morphology; assay type: cell-based; how it was run: as §5
Human alphaherpesvirus 3 = test: Antiviral activity against thymidine kinase-deficient […] infected in HEL cells assessed as reduction of virus plaque formation after 4 days; assay type: functional, organism-based; conditions: Human alphaherpesvirus 3, 07-1, HEL, 96 h
Coxsackievirus B4 [14] = test: Antiviral activity against Coxsackie virus B4 infected in african green monkey Vero cells assessed as inhibition of virus-induced cytopathogenicity after 4 days; assay type: functional, organism-based; conditions: Enterovirus B, 96 h; how it was run: as §3
[15] = system: Human immunodeficiency virus 1; test: Antiviral activity against HIV1 infected in human CEM cells assessed as inhibition of virus-induced cytopathic effect after 4 days; assay type: functional, organism-based; conditions: Human immunodeficiency virus 1, CCRF-CEM, 96 h
How it was run: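 CEM T-lymphocytes (~3 × 10^5 cells/ml) were infected with HIV-1 IIIB or HIV-2 ROD at ~100 CCID50, then immediately plated with a range of compound concentrations. Giant cell formation was scored microscopically after 4 days at 37 °C. Cytostatic activity was tested in parallel in uninfected CEM cells.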

Sindbis virus = test: Antiviral activity against Sindbis virus infected in african green monkey Vero cells assessed as inhibition of virus-induced cytopathogenicity after 4 days; assay type: functional, organism-based; conditions: 96 h; how it was run: as §3
[16] = Cytotoxicity against MDCK cells assessed as minimum compound concentration required to causes microscopically detectable alteration of normal cell morphology; assay type: cell-based, Canis lupus familiaris; conditions: dog; how it was run: as §5
[17] = Selectivity index, ratio of CC50 for MDCK cells to IC50 for chloroquine-resistant Plasmodium falciparum K1; assay type: functional
How it was run: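 Selectivity index computed as MTS-based CC50 on MDCK cells divided by IC50 against P. falciparum K1.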

[18] = Cytotoxicity against cat CRFK cells assessed as cell viability by colorimetric formazan-based MTS assay; set-up: species or system Felis catus; conditions: crfk
Plasmodium falciparum [19] = test: Antiplasmodial activity chloroquine-resistant Plasmodium falciparum K1 infected in human A+ erythrocytes assessed as inhibition of [3H]-hypoxanthine incorporation after 24 hrs by scintillation counting; assay type: functional, organism-based
mu-oxodimeric heme = test: Binding affinity to mu-oxo heme in HEPES buffer at pH 5.8 by UV-visible spectrophotometry analysis
Human betaherpesvirus 5 [20] = test: Antiviral activity against Cytomegalovirus AD-169 infected in HEL cells assessed as inhibition of virus plaque formation after 4 days; assay type: functional, organism-based; conditions: Human betaherpesvirus 5, AD169, HEL, 96 h
[21] = system: Mammalian orthoreovirus 1; test: Antiviral activity against Reovirus-1 infected in african green monkey Vero cells assessed as inhibition of virus-induced cytopathogenicity after 4 days; assay type: functional, organism-based; conditions: Mammalian orthoreovirus 1, Vero, 96 h; how it was run: as §3
[22] = Cytotoxicity against human HEL cells assessed as minimum compound concentration required to causes microscopically detectable alteration of normal cell morphology; assay type: cell-based; how it was run: as §5
Heme [23] = test: Binding affinity to monomeric heme in HEPES buffer at pH 7.5 by spectrophotometric analysis
How it was run: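 Monomeric hemin (2.4 μM, 40% DMSO in water) was titrated with compound (0–70 μM) added from DMSO stocks, with absorbance read at 402 nm after each addition. Buffer was HEPES (pH 7.4) for the neutral condition and MES ([…]) for the pH 5.6 condition. Stoichiometry was by Job's method and log K by HypSpec fitting.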

Plasmodium falciparum [24] = test: Resistant factor, ratio of IC50 for chloroquine-resistant Plasmodium falciparum K1 to IC50 for chloroquine-sensitive Plasmodium falciparum 3D7; assay type: functional
How it was run: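 Resistance factor computed as IC50 against K1 divided by IC50 against 3D7, both from the [3H]hypoxanthine incorporation assay.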

Nucleic Acid [25] = test: Binding affinity to calf thymus DNA assessed as melting temperature; assay type: nucleic-acid assay; conditions: Bos taurus; how it was run: as §4
Influenza B virus [26] = test: Antiviral activity against Influenza B virus infected in MDCK cells assessed as inhibition of virus-induced cytopathogenicity after 4 days by colorimetric formazan-based MTS assay; assay type: functional, organism-based; conditions: 96 h
MDCK = test: Cytotoxicity against MDCK cells assessed as cell viability by colorimetric formazan-based MTS assay; set-up: species or system Canis lupus familiaris; conditions: dog, mdck
How it was run: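 Cytotoxicity on MDCK cells; 50% cytotoxic concentration from cell viability measured by colorimetric formazan-based MTS assay.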

Human alphaherpesvirus 1 [27] = test: Antiviral activity against thymidine kinase-deficient acyclovir-resistant HSV1 KOS infected in HEL cells assessed as inhibition of virus-induced cytopathogenicity after 4 days; assay type: functional, organism-based; conditions: Human alphaherpesvirus 1, KOS, 96 h; how it was run: as §2

Cc1nc(NCCCCNc2ccnc3cc(Cl)ccc23)nc(-c2ccccc2[N+](=O)[O-])c1C(=O)OC(C)C
EC50 (Influenza A virus [1]): > 0.8 µM
EC50 (Influenza A virus [2]): > 0.8 µM
EC50 (Felid alphaherpesvirus 1): > 20 µM
log Ks (Heme [3]): 4.97
EC50 (Human alphaherpesvirus 1 [4]): > 4 µM
EC50 (Human betaherpesvirus 5 [5]): > 4 µM
EC50 [6]: > 20 µM
EC50 [7]: > 20 µM
EC50 (Coxsackievirus B4 [8]): > 20 µM
ΔTm (Nucleic Acid [9]): 2.5 °C
MCC [10]: 100 µM
EC50 (Influenza B virus [11]): > 0.8 µM
IC50 (Plasmodium falciparum [12]): 0.0182 µM
MCC [13]: 100 µM
EC50 (Human alphaherpesvirus 3): > 4 µM
EC50 (Coxsackievirus B4 [14]): > 20 µM
EC50 [15]: > 2 µM
EC50 (Sindbis virus): > 20 µM
MCC [16]: 4000 nM
Ratio CC50/IC50 [17]: 638
CC50 [18]: 27.2 µM
IC50 (Plasmodium falciparum [19]): 0.0036 µM
log Ks (mu-oxodimeric heme): 6.31
EC50 (Human betaherpesvirus 5 [20]): > 4 µM
EC50 [21]: > 20 µM
MCC [22]: 20 µM
log Ks (Heme [23]): 5.08
Ratio IC50 (Plasmodium falciparum [24]): 0.2
Tm (Nucleic Acid [25]): 62.5 °C
EC50 (Influenza B virus [26]): > 0.8 µM
CC50 (MDCK): 2.3 µM
EC50 (Human alphaherpesvirus 1 [27]): > 4 µM

CCOC(=O)c1c(C)nc(NCCCCNc2ccnc3cc(Cl)ccc23)nc1-c1ccccc1
EC50 (Influenza A virus [1]): > 0.16 µM
EC50 (Influenza A virus [2]): > 0.16 µM
EC50 (Felid alphaherpesvirus 1): > 4 µM
log Ks (Heme [3]): 5.28
EC50 (Human alphaherpesvirus 1 [4]): > 100 µM
EC50 (Human betaherpesvirus 5 [5]): 1.46 µM
EC50 [6]: > 4 µM
EC50 [7]: > 100 µM
EC50 (Coxsackievirus B4 [8]): > 100 µM
ΔTm (Nucleic Acid [9]): 3 °C
MCC [10]: > 100 µM
EC50 (Influenza B virus [11]): > 0.16 µM
IC50 (Plasmodium falciparum [12]): 0.202 µM
MCC [13]: > 100 µM
EC50 (Human alphaherpesvirus 3): > 20 µM
EC50 (Coxsackievirus B4 [14]): > 100 µM
EC50 [15]: > 2 µM
EC50 (Sindbis virus): > 100 µM
MCC [16]: 800 nM
Ratio CC50/IC50 [17]: 34.41
CC50 [18]: 13.9 µM
IC50 (Plasmodium falciparum [19]): 0.0261 µM
log Ks (mu-oxodimeric heme): 6.09
EC50 (Human betaherpesvirus 5 [20]): 2 µM
EC50 [21]: > 100 µM
MCC [22]: > 20 µM
log Ks (Heme [23]): 6.02
Ratio IC50 (Plasmodium falciparum [24]): 0.129
Tm (Nucleic Acid [25]): 63 °C
EC50 (Influenza B virus [26]): > 0.16 µM
CC50 (MDCK): 0.9 µM
EC50 (Human alphaherpesvirus 1 [27]): > 100 µM
